Data set [1] deals with Liver microsomes. The experiment in a line: Metabolic stability in human liver microsomes. Format: ADME, Microsome. The essentials: (§1)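 Human or rat liver microsomes incubated with compound for 15 min at 37 °C; result expressed as percent of intact compound remaining.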
(Liver microsomes are vesicles of endoplasmic reticulum, rich in cytochrome P450 enzymes.)

Data set [2] concerns Liver microsomes. The experiment in a line: Metabolic stability in rat liver microsomes. Format: ADME, Microsome. The essentials:
as §1

Data set [3] can be described thus: Cmax in rat at 10 mg/kg, po. It is filed as ADME, organism-based. Further details: dose 10 mg/kg, route oral. The conditions noted are these: in vivo. The essentials:
(§2)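 Rats dosed orally at 10 mg/kg; compound given as the sodium salt where specified.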

Data set [4] in a line: AUC (0 to 4 hrs) in rat at 10 mg/kg, po. It is filed as ADME, organism-based. More on the design: time < 4 hr, dose 10 mg/kg, route oral. The settings on record: plasma. The essentials: as §2
A short description of data set [5]: Half life in rat at 10 mg/kg, iv and 10 mg/kg, po. Format: ADME, organism-based. The conditions noted are these: in vivo. The essentials:
(§3)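 Rats dosed at 10 mg/kg iv and 10 mg/kg po, compound given as the sodium salt.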

The nature of data set [6]: Total clearance in rat at 10 mg/kg, iv and 10 mg/kg, po. Format: ADME, organism-based. The conditions noted are these: in vivo. The essentials:
as §3

Data set [7] is described as follows: Volume of distribution at steady state in rat at 10 mg/kg, iv and 10 mg/kg, po. It is filed as ADME, organism-based. The settings on record: in vivo, read-out: Vdss. The essentials:
as §3

Data set [8] is described as follows: Oral bioavailability in rat at 10 mg/kg. Format: ADME, organism-based. The conditions noted are these: in vivo. The essentials:
as §2

In general, Cmax refers to the maximum level reached in the sampled fluid or tissue. A word on the AUC(0-t): it is exposure summed from dosing to a finite time, without extrapolation to infinity. Read a high AUC(0-t) as high exposure. For orientation: half-life means the time needed for the level to fall by half in the phase considered. Higher therefore signals slow loss. One may read the bioavailability as the share of a dose that reaches the circulation, judged against a reference dose that is usually intravenous. A low value points to poor availability. As to `O=C([O-])CCc1ccc(Cn2cccn2)cc1OCCc1ccc2ccccc2c1.[Na+]`, the Stability in data set [1] was found to be 100%; in data set [2] it was 73%. This compound gave a Cmax in data set [3] of 8320 ng/mL. Further, in data set [4], the area under the curve AUC(0-t) at 4 h came to 22900 ng·h/mL. The compound further had a half-life in data set [5] of 2.93 h. For the same compound, the clearance in data set [6] was 2.77 mL/min/kg. The Vd in data set [7] amounted to 0.538 L/kg. The bioavailability in data set [8] was 53%.

The values above are taken from ChEMBL document CHEMBL1152570, “Discovery of a series of acrylic acids and their derivatives as chemical leads for selective EP3 receptor antagonists” (Bioorg Med Chem, 2009).
